Measurements taken from PubChem BioAssay.
Active and inactive are the calls of the source.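 Rule for the calls, unless noted: active = inhibition at or above 50% relative to wild type and mutant plate controls; inactive = inhibition below 50%.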

Legend:
[1] = inhibitors of TNFa-induced NFkB p65 translocation, primary screen, imaging, HUVEC, MLSMR starter and 10KST1 sets (AID 438;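 active = inhibition above 20% together with a positive visual image hit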;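 note: compound added about 3h40 before a 20 min TNFalpha stimulation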;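 for inhibition: signal is the nuclear over cytoplasmic p65 intensity ratio per well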); details: HUVEC TNFa-induced p65 nuclear translocation; cell count: measured here: nuclei count (cytotoxicity indicator), at 2.08 µM; inhibition: at 2 µM, stronger effect = higher value, 0% TNFa-plus-vehicle, 100% no-TNFa wells
[2] = inhibitors of E-selectin induction by TNFa, primary screen, imaging, HUVEC, immunofluorescence, MLSMR starter and 10KST1 sets (AID 487;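 active = visually confirmed hit in the image check and inhibition above 20%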;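 for inhibition: signal is fraction of cell area covered by stained E-selectin grains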;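 for nuclei count: 100% = median nuclei count of all wells on the same plate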); details: HUVEC TNFalpha-induced E-selectin immunofluorescence imaging, at 2 µM; inhibition: stronger effect = higher value; nuclei count: measured here: cell number, toxicity
[3] = DUSP6 inhibitors restoring Erk phosphorylation by chemical complementation, primary imaging in DUSP6-transfected HeLa (AID 609;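 active = compounds giving at least 50% inhibition in the cell-based MKP-3 phosphatase rescue imaging test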;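 for inhibition: phospho-Erk level distribution per well compared with pooled transfected vehicle control wells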); details: HeLa MKP-3 transfected, phospho-Erk imaging KS statistic, at 10 µM, cells stimulated with TPA for 15 min
[4] = target: Dual specificity protein phosphatase 6 (Homo sapiens) (UniProt Q16828); experiment: as above; details: HeLa MKP-3 transfected, phospho-Erk imaging KS statistic; at 10 µM; stronger effect = higher value; cells stimulated with TPA for 15 min
Sequence of Dual specificity protein phosphatase 6 (Homo sapiens) (Q16828 whole entry, looked up): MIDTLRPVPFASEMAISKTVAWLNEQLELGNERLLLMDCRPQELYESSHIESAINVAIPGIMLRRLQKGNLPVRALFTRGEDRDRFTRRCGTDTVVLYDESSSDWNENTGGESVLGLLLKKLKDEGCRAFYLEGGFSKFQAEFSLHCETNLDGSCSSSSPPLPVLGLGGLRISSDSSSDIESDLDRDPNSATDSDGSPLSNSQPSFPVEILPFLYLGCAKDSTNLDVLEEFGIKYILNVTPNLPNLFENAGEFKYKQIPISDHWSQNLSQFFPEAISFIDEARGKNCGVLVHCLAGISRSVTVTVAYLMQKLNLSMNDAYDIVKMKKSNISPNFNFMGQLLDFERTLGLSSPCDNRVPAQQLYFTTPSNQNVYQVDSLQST

[5] = target: Voltage-gated potassium channel subunit beta-2 (Rattus norvegicus) (UniProt P62483); experiment: KvBeta enzyme negative modulators, primary screen, biochemical, NADPH fluorescence (AID 622;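 active = fluorescence slope higher than the sample average by over 3 SD, cut at about -0.22 in these data, passing the limit was not always enough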;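 note: slope of raw intensity against log time taken from 70 to 1610 s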); details: recombinant KvBeta, 4-cyanobenzaldehyde reduction, at 10 µM, stronger effect = higher value
Sequence of Voltage-gated potassium channel subunit beta-2 (Rattus norvegicus) (P62483 whole entry, looked up): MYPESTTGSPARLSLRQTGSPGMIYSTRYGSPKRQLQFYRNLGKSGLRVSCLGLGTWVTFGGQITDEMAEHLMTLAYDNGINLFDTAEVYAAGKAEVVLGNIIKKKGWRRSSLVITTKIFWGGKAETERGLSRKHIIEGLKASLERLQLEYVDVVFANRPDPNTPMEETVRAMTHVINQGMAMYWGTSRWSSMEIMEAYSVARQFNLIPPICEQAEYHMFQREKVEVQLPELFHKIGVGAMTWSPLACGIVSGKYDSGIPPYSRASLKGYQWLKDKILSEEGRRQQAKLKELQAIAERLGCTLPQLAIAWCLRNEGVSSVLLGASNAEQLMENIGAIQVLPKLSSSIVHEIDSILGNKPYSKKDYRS

[6] = target: Voltage-gated potassium channel subunit beta-2 (Rattus norvegicus) (UniProt P62483); experiment: KvBeta positive modulators, primary screen, biochemical, NADPH fluorescence (AID 623;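 active = NADPH fluorescence slope more negative than the mean of all samples by about 3 SD, 99.7% confidence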;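 note: fluorescence intensity change per second fitted from 20 to 320 s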); details: Recombinant KvBeta, NADPH fluorescence decrease slope, 10 min; at 10 µM; stronger effect = lower value
[7] = target: Alpha-2C adrenergic receptor (Homo sapiens) (UniProt P18825); experiment: modulators of alpha2C/GIRK thallium flux, primary screen, cell-based, HEK293 alpha2C/GIRK1/2 (AID 624;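 active = fluorescence slope after compound addition differing from the mean of all screened samples at 99.7% confidence, in either direction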;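 note: slope of fluorescence ratio to pre-addition baseline per second over 15 to 24 s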); details: thallium flux BTC fluorescence, at 10 µM, actives lie on both sides
Sequence of Alpha-2C adrenergic receptor (Homo sapiens) (P18825 whole entry, looked up): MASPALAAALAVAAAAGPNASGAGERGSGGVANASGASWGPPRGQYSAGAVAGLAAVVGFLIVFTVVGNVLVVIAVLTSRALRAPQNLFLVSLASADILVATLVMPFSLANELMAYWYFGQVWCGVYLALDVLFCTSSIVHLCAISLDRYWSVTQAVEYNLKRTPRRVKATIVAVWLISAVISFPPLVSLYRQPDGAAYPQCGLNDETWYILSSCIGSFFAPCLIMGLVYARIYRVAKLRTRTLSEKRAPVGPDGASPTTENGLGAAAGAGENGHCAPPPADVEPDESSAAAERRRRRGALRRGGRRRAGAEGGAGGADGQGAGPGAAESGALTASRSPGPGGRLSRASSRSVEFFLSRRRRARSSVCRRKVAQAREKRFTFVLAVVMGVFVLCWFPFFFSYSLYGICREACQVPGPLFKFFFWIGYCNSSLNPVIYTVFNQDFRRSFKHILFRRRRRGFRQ

[8] = inhibitors of larval lipid processing in zebrafish, primary screen, whole organism, PED6 fluorescence, gall bladder and intestine (AID 686;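 active = a full or partial loss of lipid-probe fluorescence in the fish gall bladder, intestine or both, judged by eye; inactive = no fluorescence loss, or compound toxic to the fish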;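 note: larvae 5 to 7 days old with five fish per well; signal comes from phospholipase A2 cleavage of quenched PED6 carried via bile; overnight exposure to compound and PED6 before scoring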); details: Zebrafish larvae PED6 lipid processing, fluorescence scoring; screened at 20 µM (by protocol)
Summary of the method: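 Doses: 20 µM single dose. Test system: live zebrafish larvae aged 5-7 days, whole organism. Quantity: five larvae per well. Measured by: By-eye fluorescence microscopy. Reagent: ingested quenched lipid PED6 at 100 nM. Read-out: visual per-well fluorescence inhibition score. Times: overnight exposure of larvae to compound plus PED6.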

[9] = inhibitors of Chlamydomonas gravitaxis, primary screen, whole organism, Chlamydomonas reinhardtii, WT vs cilia-less mutant, absorbance, 96-well (AID 463189); details: OD600 absorbance, 2 days, at 10 µM, stronger effect = higher value;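 note: 0% = wild type cc124 cells in DMSO and 100% = ciliumless bld1 mutant cells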
[10] = measured here: cell density z-score
[11] = measured here: nuclear c-Myc green intensity z-score
[12] = measured here: nuclear pErk red intensity z-score, stronger effect = higher value

Compound | cell count [1] | inhibition [1] | inhibition [2] | nuclei count [2] [%] | z-score [3, 10] | z-score [3, 11] | z-score [3, 12] | inhibition [4] | fluorescence slope [5] | NADPH fluorescence slope [6] | slope [7] | outcome [8] | inhibition [9]
C/C(=N\O)C1(C)N(O)C(C)(C)C(c2ccco2)=[N+]1[O-] (centres undefined) | 428 | -2.8% (inactive) | -112% (inactive) | 131 | 0.73 | -1.17 | -0.0605 | 13.2% (inactive) | -0.486 (inactive) | -3.2e-05 (inactive) | 0.00518 (inactive) | inactive | 14.5% (inactive)
COC(=O)C1C(=O)CC(C)(O)C(C(=O)OC)C1c1ccccc1F (centres undefined) | 586 | -1.8% (inactive) | -42.2% (inactive) | 178 | -1.74 | -0.438 | 1.61 | 7.83% (inactive) | -0.345 (inactive) | -3.4e-05 (inactive) | 0.00488 (inactive) | inactive | -7% (inactive)
N/C(CCN1CCOCC1)=N/O | 570 | -20.6% (inactive) | 11.7% (inactive) | 147 | 0.759 | -0.712 | 0.254 | 22.7% (inactive) | -0.445 (inactive) | -1.6e-05 (inactive) | 0.00517 (inactive) | inactive | 17.7% (inactive)
COC(=O)c1ccn(C(=O)c2ccc(Cl)cc2)n1 | 646 | -1.4% (inactive) | -13.4% (inactive) | 147 | 1.7 | -0.283 | 1.25 | -2.91% (inactive) | -0.519 (inactive) | -4e-05 (inactive) | 0.00635 (inactive) | inactive | 6.37% (inactive)
CCN1CC2=C(OC(N)=C(C#N)C2c2ccccc2)/C(=C\c2ccccc2)C1 (centres undefined) | 489 | -6.9% (inactive) | -190% (inactive) | 174 | 0.232 | -0.856 | 0.432 | 9.61% (inactive) | -0.332 (inactive) | -1.3e-05 (inactive) | 0.00402 (inactive) | active; no signal in intestine only | 14.6% (inactive)
CCC1(C)Cc2c(C#N)c(N)sc(=S)c2CO1 (centres undefined) | 505 | -3.2% (inactive) | -128% (inactive) | 140 | 0.126 | 0.287 | -0.524 | -14% (inactive) | -0.501 (inactive) | -2.4e-05 (inactive) | 0.00206 (inactive) | inactive | 28.8% (inactive)
O=c1c(-c2ccc3c(c2)OCCO3)c(C(F)(F)F)oc2cc(O)cc(O)c12 | 534 | -10.2% (inactive) | -138% (inactive) | 131 | 1.65 | -1.41 | -0.0254 | 1.9e-07% (inactive) | -0.533 (inactive) | -4e-05 (inactive) | 0.00864 (inactive) | inactive | 29.9% (inactive)
Cn1c(=O)n(CCc2ccccc2)c(=O)c2c1ncn2Cc1ccccc1 | 505 | -1.6% (inactive) | 42.5% (inactive) | 115 | -0.468 | 1.76 | -0.503 | -6.48% (inactive) | -0.508 (inactive) | -0.000139 (inactive) | 0.00833 (inactive) | inactive | -10.3% (inactive)
O=C(O)CC(C(=O)N(c1ccccc1)c1ccccc1)N1CCOCC1 (centres undefined) | 498 | -4.7% (inactive) | -103% (inactive) | 118 | -1.14 | 0.849 | 1.75 | -7.01% (inactive) | -0.576 (inactive) | -4e-05 (inactive) | 0.00573 (inactive) | inactive | -20.4% (inactive)
COc1ccc(C(=O)N2CCC(N3CCN(c4ccccc4)CC3)CC2)cc1OC | 420 | -28.9% (inactive) | -222% (inactive) | 170 | 1.05 | -0.675 | -0.812 | 17.7% (inactive) | -0.348 (inactive) | 9.9e-06 (inactive) | 0.00411 (inactive) | inactive | 29.9% (inactive)
COc1ccccc1C(=O)N1CCCC1(C#N)c1ccccc1 (centres undefined) | 653 | 1.8% (inactive) | -44.9% (inactive) | 121 | -0.569 | -0.677 | -0.674 | -6.48% (inactive) | -0.475 (inactive) | -0.000294 (inactive) | 0.00555 (inactive) | inactive | 13% (inactive)
CC1(C)Cc2c(sc3ncn4nnnc4c23)CO1 | 685 | -0.9% (inactive) | -182% (inactive) | 180 | 1.78 | -1.07 | 0.925 | 13.2% (inactive) | -0.522 (inactive) | -3.9e-05 (inactive) | 0.00539 (inactive) | inactive | 9.27% (inactive)
CCC(C)Nc1nc(-c2cccc(OC)c2O)nc2ccccc12 (centres undefined) | 570 | 3.5% (inactive) | -68.3% (inactive) | 152 | -0.862 | -0.242 | 1.22 | 1.6e-07% (inactive) | -0.394 (inactive) | -5e-05 (inactive) | 0.00426 (inactive) | inactive | 65.6% (active)
